From ChEMBL document CHEMBL1153726, “Synthesis and anticancer activity of sclerophytin-inspired hydroisobenzofurans” (Bioorg Med Chem Lett, 2009)

Experiments:
[1] = tested on: MDA-MB-468; assay: Growth inhibition of human MDA-MB-468 cells at 1 nM after 96 hrs by MTT assay; assay type: functional; set-up: scale not given: the % may be the effect or the level left
[2] = tested on: SN12C; assay: Growth inhibition of human SN12C cells at 1 nM after 96 hrs by MTT assay; assay type: functional; set-up: scale not given: the % may be the effect or the level left
[3] = tested on: OVCAR-4; assay: Growth inhibition of human OVCAR4 cells at 1 nM after 96 hrs by MTT assay; assay type: functional; set-up: scale not given: the % may be the effect or the level left
[4] = tested on: UACC-62; assay: Growth inhibition of human UACC62 cells at 1 nM after 96 hrs by MTT assay; assay type: functional; set-up: scale not given: the % may be the effect or the level left
[5] = tested on: LOX IMVI; assay: Growth inhibition of human LOXIMVI cells at 1 nM after 96 hrs by MTT assay; assay type: functional; set-up: scale not given: the % may be the effect or the level left
[6] = tested on: SF-295; assay: Growth inhibition of human SF295 cells at 1 nM after 96 hrs by MTT assay; assay type: functional; set-up: scale not given: the % may be the effect or the level left
[7] = tested on: SW-620; assay: Growth inhibition of human SW620 cells at 1 nM after 96 hrs by MTT assay; assay type: functional; set-up: scale not given: the % may be the effect or the level left
[8] = tested on: NCI-H322M; assay: Growth inhibition of human NCI-H322M cells at 1 nM after 96 hrs by MTT assay; assay type: functional; set-up: scale not given: the % may be the effect or the level left
[9] = tested on: DU-145; assay: Growth inhibition of human DU145 cells at 10 uM after 96 hrs by MTT assay; assay type: functional; set-up: scale not given: the % may be the effect or the level left
[10] = tested on: PC-3; assay: Growth inhibition of human PC3 cells at 10 uM after 96 hrs by MTT assay; assay type: functional; set-up: scale not given: the % may be the effect or the level left
[11] = tested on: UO-31; assay: Growth inhibition of human UO31 cells at 10 uM after 96 hrs by MTT assay; assay type: functional; set-up: scale not given: the % may be the effect or the level left
[12] = tested on: SK-MEL-2; assay: Growth inhibition of human SK-MEL-2 cells at 10 uM after 96 hrs by MTT assay; assay type: functional; set-up: scale not given: the % may be the effect or the level left
[13] = tested on: NCI-H460; assay: Growth inhibition of human NCI-H460 cells at 10 uM after 96 hrs by MTT assay; assay type: functional; set-up: scale not given: the % may be the effect or the level left
[14] = Antitumor activity against human KB3 cells after 96 hrs by MTT assay; assay type: functional, cell-based; conditions: KB3, 96 h
Summary of the method: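 Human KB-3 carcinoma cells exposed to increasing compound concentrations; viability read by MTT colorimetric assay after 96 h. Values are means of triplicate assays, expressed relative to untreated controls.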

[15] = tested on: Malme-3M; assay: Growth inhibition of human MALME-3M cells at 10 nM after 96 hrs by MTT assay; assay type: functional; set-up: scale not given: the % may be the effect or the level left
[16] = tested on: U-251; assay: Growth inhibition of human U251 cells at 10 nM after 96 hrs by MTT assay; assay type: functional; set-up: scale not given: the % may be the effect or the level left
[17] = tested on: SNB-75; assay: Growth inhibition of human SNB75 cells at 10 nM after 96 hrs by MTT assay; assay type: functional; set-up: scale not given: the % may be the effect or the level left
[18] = tested on: SF-539; assay: Growth inhibition of human SF539 cells after 96 hrs by MTT assay; assay type: functional; conditions: SF-539, 96 h
Summary of the method: (§1)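 Tested in the NCI 60-cell-line panel in five-dose format; GI50 and LC50 values reported for each cell line.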

[19] = tested on: U-251; assay: Growth inhibition of human U251 cells after 96 hrs by MTT assay; assay type: functional; conditions: U-251, 96 h; summary of the method: as §1
[20] = tested on: OVCAR-8; assay: Growth inhibition of human OVCAR8 cells after 96 hrs by MTT assay; assay type: functional; conditions: OVCAR-8, 96 h; summary of the method: as §1
[21] = read-out: LC50 (the source's name)
[22] = read-out: Log10GI50 (converted)
[23] = read-out: Log10LC50 (converted)

C=C(C)[C@H]1CC=C(C)C2=CO[C@@H](c3ccccc3F)[C@@H]21
Activity [1]: 93%
Activity [2]: 85%
Activity [3]: 91%
Activity [4]: 88%
Activity [5]: 97%
Activity [6]: 96%
Activity [7]: 96%
Activity [8]: 95%
Activity [9]: 105.62%
Activity [10]: 22.47%
Activity [11]: 78.96%
Activity [12]: 71.47%
Activity [13]: 92.68%
IC50 [14]: 1 µM
Activity [15]: 88%
Activity [16]: 94%
Activity [17]: 81%
GI50 ([18]; read-out: GI50): 6.82 µM
CC50 [18, 21]: 44.8 µM
GI50 [18, 22]: 6.76 µM
CC50 [18, 23]: 44.7 µM
TGI ([18]; read-out: Log10TGI (converted)): 20 µM
TGI ([18]; read-out: TGI): 20 µM
GI50 ([19]; read-out: GI50): 3.06 µM
CC50 [19, 21]: 37.7 µM
GI50 [19, 22]: 3.09 µM
CC50 [19, 23]: 38 µM
TGI ([19]; read-out: Log10TGI (converted)): 14.1 µM
TGI ([19]; read-out: TGI): 14.2 µM
GI50 ([20]; read-out: GI50): 11.9 µM
CC50 [20, 21]: 79 µM
GI50 [20, 22]: 11.7 µM
CC50 [20, 23]: 79.4 µM
TGI ([20]; read-out: Log10TGI (converted)): 30.9 µM
